The values below come from the array DNA melting data of Ke et al. (doi:10.1101/2024.01.08.574731).

A short description of data set [1]: folding enthalpy; higher = less favourable; fluorescence melt of hairpins on a sequencing array, two-state fit. Conditions: sodium 0.088 M. Put shortly:
(§1)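 Hairpins were imaged by Cy3 fluorescence on a sequenced MiSeq flow cell with annealed Cy3 and quencher oligos, in 50 mM Na-HEPES pH 8.0, 25 mM NaCl, in 2.5 °C steps up to 60 °C. Bootstrapped two-state fits of normalised signals gave melting temperature and folding enthalpy. Four replicates were combined by inverse variance, and fitted temperatures were raised by 9.35 °C to match UV melts.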

Data set [2] is described as follows: melting temperature; fluorescence melt of hairpins on a sequencing array, two-state fit, raised by 9.35 °C to match UV melts. The following applies: sodium 0.088 M. Put shortly:
as §1

Regarding GATCGCCGAGCGATC ((((((...)))))), the folding enthalpy in data set [1] is -32.5 kcal/mol. Moreover, the Tm in data set [2] is 67.3 °C.

As for GATCGCCGGAGCGATC ((((((....)))))), in data set [1], the folding enthalpy was -31.6 kcal/mol. Besides, the Tm in data set [2] was found to be 68.9 °C.

Regarding GATCGCCGGCGCGATC ((((((....)))))), the folding enthalpy in data set [1] is -34.1 kcal/mol. Also, in data set [2], the Tm was 61.1 °C.

In the case of GATCGCCGGGCGATC ((((((...)))))), the folding enthalpy in data set [1] was -31.1 kcal/mol. Further, the Tm in data set [2] stood at 67.8 °C.

For GATCGCCGTAGCGATC ((((((....)))))), in data set [1], the folding enthalpy is -45 kcal/mol. For the same sequence, in data set [2], the Tm stood at 69.2 °C.

Consider GATCGCCTATGCGATC ((((((....)))))), for which, in data set [1], the folding enthalpy was -31.6 kcal/mol. In data set [2], the Tm turned out to be 68.1 °C.

With GATCGCCTCTGCGATC ((((((....)))))), in data set [1], the folding enthalpy was -37 kcal/mol. Also, the Tm in data set [2] amounted to 66.5 °C.

As for GATCGCCTGTGCGATC ((((((....)))))), the folding enthalpy in data set [1] was -36.7 kcal/mol. For the same sequence, the Tm in data set [2] was determined as 66.8 °C.

As for GATCGCGAAAGCGCATC ((((((....))).))), the folding enthalpy in data set [1] is -15.3 kcal/mol. In data set [2], the Tm was determined as 51.4 °C.

With GATCGCGAAAGCGGAATC ((((((....)))..))), in data set [1], the folding enthalpy was -10.9 kcal/mol. Besides, in data set [2], the Tm was 34.8 °C.

In the case of GATCGCGAGGGCGATC ((((((....)))))), the folding enthalpy in data set [1] was -38 kcal/mol. The Tm in data set [2] stood at 68 °C.

For GATCGCTCACGCGATC ((((((....)))))), the folding enthalpy in data set [1] is -41.2 kcal/mol. Moreover, in data set [2], the Tm was 67.8 °C.

For GATCGCTCCCGCGATC ((((((....)))))), the folding enthalpy in data set [1] was -34.3 kcal/mol. In data set [2], the Tm is 67.8 °C.

Turning to GATCGCTCCGGCGATC ((((((....)))))), the folding enthalpy in data set [1] is -39.2 kcal/mol. Moreover, the Tm in data set [2] is 68.4 °C.

In the case of GATCGCTCTGCGATC ((((((...)))))), the folding enthalpy in data set [1] was -41.8 kcal/mol. Besides, the Tm in data set [2] is 68.5 °C.

For the sequence GATCGCTGACGCGATC ((((((....)))))), in data set [1], the folding enthalpy was -36.5 kcal/mol. Further, the Tm in data set [2] came out at 66.7 °C.

On to GATCGCTGCGGCGATC ((((((....)))))), for which the folding enthalpy in data set [1] was -38.9 kcal/mol. For the same sequence, the Tm in data set [2] was 68.9 °C.

For GATCGCTGGTGCGATC ((((((....)))))), the folding enthalpy in data set [1] was -34.2 kcal/mol. Besides, the Tm in data set [2] turned out to be 68.6 °C.

For GATCGCTTCTGCGATC ((((((....)))))), the folding enthalpy in data set [1] is -42.3 kcal/mol. Moreover, in data set [2], the Tm came to 68.3 °C.

For the sequence GATCGCTTTCGCGATC ((((((....)))))), in data set [1], the folding enthalpy was -38.4 kcal/mol. Also, the Tm in data set [2] was 67.4 °C.

Take GATCGGAAACCCGATC ((((((....)))))): the folding enthalpy in data set [1] was -34.6 kcal/mol. Further, the Tm in data set [2] was 53.9 °C.

For the sequence GATCGGAACCCGATC ((((((...)))))), in data set [1], the folding enthalpy was -44 kcal/mol. Further, the Tm in data set [2] was 54 °C.

For GATCGGAACGCCGATC ((((((....)))))), the folding enthalpy in data set [1] was -41.2 kcal/mol. Moreover, the Tm in data set [2] came to 54.7 °C.

Consider GATCGGACAACCGATC ((((((....)))))), for which the folding enthalpy in data set [1] was -34.7 kcal/mol. Besides, the Tm in data set [2] was 53.5 °C.

In the case of GATCGGACGCCGATC ((((((...)))))), the folding enthalpy in data set [1] is -37.4 kcal/mol. The Tm in data set [2] was 53.6 °C.

As for GATCGGAGCACCGATC ((((((....)))))), the folding enthalpy in data set [1] was -34.3 kcal/mol. The Tm in data set [2] came out at 57.4 °C.

Turning to GATCGGAGGCCCGATC ((((((....)))))), the folding enthalpy in data set [1] was -34.1 kcal/mol. Also, the Tm in data set [2] turned out to be 56.4 °C.

Take GATCGGAGTGCCGATC ((((((....)))))): the folding enthalpy in data set [1] was -30.2 kcal/mol. Besides, the Tm in data set [2] was determined as 57 °C.

Consider GATCGGAGTTCCGATC ((((((....)))))), for which, in data set [1], the folding enthalpy was -37.8 kcal/mol. Moreover, the Tm in data set [2] turned out to be 56.7 °C.

In the case of GATCGGATACCCGATC ((((((....)))))), the folding enthalpy in data set [1] is -40.3 kcal/mol. Also, the Tm in data set [2] was found to be 56.6 °C.

Take GATCGGATAGCCGATC ((((((....)))))): the folding enthalpy in data set [1] was -29.6 kcal/mol. The Tm in data set [2] worked out at 55.4 °C.

As for GATCGGATGCCCGATC ((((((....)))))), in data set [1], the folding enthalpy is -27 kcal/mol. Besides, the Tm in data set [2] is 55.5 °C.

As for GATCGGATTACCGATC ((((((....)))))), in data set [1], the folding enthalpy was -38.7 kcal/mol. In data set [2], the Tm came to 58.2 °C.

Consider GATCGGCAACCGATC ((((((...)))))), for which, in data set [1], the folding enthalpy is -36.7 kcal/mol. Further, the Tm in data set [2] was found to be 54.6 °C.

As to GATCGGCCGCCGATC ((((((...)))))), the folding enthalpy in data set [1] was -36.6 kcal/mol. Moreover, the Tm in data set [2] came to 55.7 °C.

As for GATCGGCGAAAGCCCATC (((.(((....))).))), the folding enthalpy in data set [1] was -11.2 kcal/mol. Also, the Tm in data set [2] is 36.4 °C.

As for GATCGGCGAACCGATC ((((((....)))))), the folding enthalpy in data set [1] was -38.2 kcal/mol. Further, in data set [2], the Tm is 56.2 °C.

Turning to GATCGGCTGCCCGATC ((((((....)))))), the folding enthalpy in data set [1] is -31.2 kcal/mol. Also, the Tm in data set [2] is 56.2 °C.

With GATCGGCTGGCCGATC ((((((....)))))), in data set [1], the folding enthalpy is -38.2 kcal/mol. Besides, in data set [2], the Tm turned out to be 68.3 °C.

Consider GATCGGGACCCCGATC ((((((....)))))), for which the folding enthalpy in data set [1] was -39.4 kcal/mol. The Tm in data set [2] was determined as 62.4 °C.

Consider GATCGGGCCTCCGATC ((((((....)))))), for which, in data set [1], the folding enthalpy is -36.6 kcal/mol. Besides, in data set [2], the Tm was 59.7 °C.

On to GATCGGGCTACCGATC ((((((....)))))), for which the folding enthalpy in data set [1] is -36.7 kcal/mol. Further, in data set [2], the Tm was 67.7 °C.

For GATCGGGGAAACCCGGTC ((.((((....)))).)), the folding enthalpy in data set [1] was -26.8 kcal/mol. In addition, the Tm in data set [2] was found to be 53.8 °C.

GATCGGGGAACCGATC ((((((....)))))): the folding enthalpy in data set [1] was -34.1 kcal/mol. Moreover, the Tm in data set [2] is 65.3 °C.

With GATCGGGGTACCGATC ((((((....)))))), the folding enthalpy in data set [1] is -34.5 kcal/mol. Also, the Tm in data set [2] worked out at 65.7 °C.

As for GATCGGGTCACCGATC ((((((....)))))), the folding enthalpy in data set [1] is -36.4 kcal/mol. Also, in data set [2], the Tm is 67.4 °C.

With GATCGGGTCCCGATC ((((((...)))))), the folding enthalpy in data set [1] was -46.5 kcal/mol. Besides, the Tm in data set [2] is 56.7 °C.

Regarding GATCGGGTCGCCGATC ((((((....)))))), in data set [1], the folding enthalpy was -7.84 kcal/mol. The Tm in data set [2] is 65.3 °C.

Consider GATCGGGTGACCGATC ((((((....)))))), for which, in data set [1], the folding enthalpy was -36.4 kcal/mol. Besides, the Tm in data set [2] stood at 67 °C.

On to GATCGGGTGCCGATC ((((((...)))))), for which the folding enthalpy in data set [1] was -49.1 kcal/mol. Further, in data set [2], the Tm was found to be 55.2 °C.

For the sequence GATCGGGTTGCCGATC ((((((....)))))), in data set [1], the folding enthalpy is -31.1 kcal/mol. Moreover, in data set [2], the Tm is 57.7 °C.

GATCGGTAATCCGATC ((((((....)))))): in data set [1], the folding enthalpy is -40.8 kcal/mol. Besides, the Tm in data set [2] was found to be 57.3 °C.

Regarding GATCGGTAGCCCGATC ((((((....)))))), in data set [1], the folding enthalpy is -30.1 kcal/mol. The Tm in data set [2] amounted to 56.3 °C.

For the sequence GATCGGTCACCGATC ((((((...)))))), in data set [1], the folding enthalpy is -36.2 kcal/mol. The Tm in data set [2] was 55.8 °C.

Consider GATCGGTCTTCCGATC ((((((....)))))), for which the folding enthalpy in data set [1] is -37.2 kcal/mol. The Tm in data set [2] came out at 58.9 °C.

GATCGGTGAACCGATC ((((((....)))))): in data set [1], the folding enthalpy was -43.4 kcal/mol. Also, in data set [2], the Tm is 61 °C.

As to GATCGGTGATCCGATC ((((((....)))))), the folding enthalpy in data set [1] is -41.2 kcal/mol. The Tm in data set [2] was 56.8 °C.
